# Assay results as given in ChEMBL document CHEMBL4152257, “Discovery of novel β-carboline/acylhydrazone hybrids as potent antitumor agents and overcome drug resistance” (Eur J Med Chem, 2018).
# What was measured:
# [1] = tested on: NCI/ADR-RES; assay: Induction of apoptosis in human MCF7/ADR cells assessed as necrotic cells at 100 uM after 48 hrs by annexin V-FITC/PI dual staining based flow cytometry (reference value: 2.43%); format: functional
# [2] = tested on: MCF7; assay: Induction of apoptosis in human MCF7 cells assessed as early apoptotic cells at 30 uM after 48 hrs by annexin V-FITC/PI dual staining based flow cytometry (reference value: 11%); format: functional
# [3] = tested on: MCF7; assay: Induction of apoptosis in human MCF7 cells assessed as late apoptotic cells at 30 uM after 48 hrs by annexin V-FITC/PI dual staining based flow cytometry (reference value: 11.1%); format: functional
# [4] = Selectivity ratio of IC50 for HUVEC to IC50 for human A2780S cells; format: toxicity; conditions: HUVEC versus A2780S cells
# [5] = tested on: NCI/ADR-RES; assay: Induction of apoptosis in human MCF7/ADR cells assessed as necrotic cells at 3 uM after 48 hrs by annexin V-FITC/PI dual staining based flow cytometry (reference value: 2.43%); format: functional
# [6] = tested on: Mus musculus; assay: Toxicity in athymic nude Balb/C mouse xenografted with human H460 cells assessed as effect on feeding behaviour at 100 mg/kg, po administered 3 times per week measured every 2 days; format: organism-based; conditions: in vivo, 48 h
# How it was run: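 Nude mice, 5-to-6-week-old females, given 5 × 10^6 H460 cells sc in right flank in HBSS; at 100 mm3 tumour volume randomized, 6 per group. Vehicle; oral 100 mg/kg three times weekly; or ip 30 mg/kg once weekly. Toxicity signs and mortality observed daily; body weight measured every 2 days.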
# [7] = tested on: MCF7; assay: Cell cycle arrest in human MCF7 cells assessed as accumulation at G2/M phase after 18 hrs by propidium iodide staining based flow cytometry; format: functional
# [8] = tested on: MCF7; assay: Induction of apoptosis in human MCF7 cells assessed as viable cells at 10 uM after 48 hrs by annexin V-FITC/PI dual staining based flow cytometry (reference value: 77.8%); format: functional; conditions: MCF7, 48 h, read-out: Activity
# [9] = tested on: MCF7; assay: Cell cycle arrest in human MCF7 cells assessed as accumulation at G2/M phase at 3 uM after 18 hrs by propidium iodide staining based flow cytometry (reference value: 9.98%); format: functional
# [10] = tested on: MCF7; assay: Induction of apoptosis in human MCF7 cells assessed as necrotic cells at 30 uM after 48 hrs by annexin V-FITC/PI dual staining based flow cytometry (reference value: 0.16%); format: functional
# [11] = Resistance index, ratio of IC50 for human A2780T cells to IC50 for human A2780S cells; format: functional
# [12] = tested on: NCI-H460; assay: Antiproliferative activity against human H460 cells after 48 to 72 hrs by MTT assay; format: functional, cell-based
# How it was run: (§1)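 Cells in log phase seeded and allowed to adhere, then exposed to graded compound concentrations for 48 h or 72 h; MTT added for a further 2-3 h, formazan dissolved in DMSO. IC50 taken from dose-response curves; mean ± SD of at least three independent experiments.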
# [13] = tested on: A549/TR; assay: Antiproliferative activity against human A549/TR cells after 48 to 72 hrs by MTT assay; format: functional, cell-based; how it was run: as §1
# [14] = tested on: MCF7; assay: Induction of apoptosis in human MCF7 cells assessed as late apoptotic cells at 3 uM after 48 hrs by annexin V-FITC/PI dual staining based flow cytometry (reference value: 11.1%); format: functional
# [15] = tested on: MCF7; assay: Induction of apoptosis in human MCF7 cells assessed as early apoptotic cells at 3 uM after 48 hrs by annexin V-FITC/PI dual staining based flow cytometry (reference value: 11%); format: functional
# [16] = tested on: NCI/ADR-RES; assay: Induction of apoptosis in human MCF7/ADR cells assessed as early apoptotic cells at 100 uM after 48 hrs by annexin V-FITC/PI dual staining based flow cytometry (reference value: 2.72%); format: functional
# [17] = tested on: NCI/ADR-RES; assay: Induction of apoptosis in human MCF7/ADR cells assessed as viable cells at 3 uM after 48 hrs by annexin V-FITC/PI dual staining based flow cytometry (reference value: 89.8%); format: functional; conditions: read-out: Activity
# [18] = tested on: MCF7; assay: Cell cycle arrest in human MCF7 cells assessed as accumulation at G2/M phase at 100 uM after 18 hrs by propidium iodide staining based flow cytometry (reference value: 9.98%); format: functional
# [19] = tested on: MCF7; assay: Antiproliferative activity against human MCF7 cells at 1 uM after 48 to 72 hrs by MTT assay relative to control; format: functional
# How it was run: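 Single-concentration screen in the MTT proliferation assay: log-phase cells seeded and allowed to adhere, exposed to compound at 1 µM for 48 h or 72 h, MTT added for 2-3 h, formazan dissolved in DMSO; percent inhibition versus control.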
# [20] = tested on: A549; assay: Antiproliferative activity against human A549 cells after 48 to 72 hrs by MTT assay; format: functional, cell-based; how it was run: as §1
# [21] = tested on: MCF7; assay: Cell cycle arrest in human MCF7 cells assessed as accumulation at G0/G1 phase at 3 uM after 18 hrs by propidium iodide staining based flow cytometry (reference value: 45.22%); format: functional
# [22] = tested on: MCF7; assay: Cell cycle arrest in human MCF7 cells assessed as accumulation at S phase at 100 uM after 18 hrs by propidium iodide staining based flow cytometry (reference value: 44.80%); format: functional
# [23] = tested on: MCF7; assay: Cell cycle arrest in human MCF7 cells assessed as accumulation at S phase at 10 uM after 18 hrs by propidium iodide staining based flow cytometry (reference value: 44.80%); format: functional
# [24] = tested on: MCF7; assay: Cell cycle arrest in human MCF7 cells assessed as accumulation at S phase at 3 uM after 18 hrs by propidium iodide staining based flow cytometry (reference value: 44.80%); format: functional
# [25] = tested on: MCF7; assay: Induction of apoptosis in human MCF7 cells assessed as viable cells at 100 uM after 48 hrs by annexin V-FITC/PI dual staining based flow cytometry (reference value: 77.8%); format: functional; conditions: MCF7, 48 h, read-out: Activity
# [26] = tested on: NCI/ADR-RES; assay: Induction of apoptosis in human MCF7/ADR cells assessed as late apoptotic cells at 3 uM after 48 hrs by annexin V-FITC/PI dual staining based flow cytometry (reference value: 5.02%); format: functional
# [27] = tested on: NCI/ADR-RES; assay: Induction of apoptosis in human MCF7/ADR cells assessed as late apoptotic cells at 10 uM after 48 hrs by annexin V-FITC/PI dual staining based flow cytometry (reference value: 5.02%); format: functional
# [28] = Resistance index, ratio of IC50 for human MCF7/ADR cells to IC50 for human MCF7 cells; format: functional
# [29] = tested on: MCF7; assay: Cell cycle arrest in human MCF7 cells assessed as accumulation at G0/G1 phase at 100 uM after 18 hrs by propidium iodide staining based flow cytometry (reference value: 45.22%); format: functional
# [30] = tested on: MCF7; assay: Cell cycle arrest in human MCF7 cells assessed as accumulation at G2/M phase at 10 uM after 18 hrs by propidium iodide staining based flow cytometry (reference value: 9.98%); format: functional
# [31] = tested on: NCI/ADR-RES; assay: Induction of apoptosis in human MCF7/ADR cells assessed as viable cells at 30 uM after 48 hrs by annexin V-FITC/PI dual staining based flow cytometry (reference value: 89.8%); format: functional; conditions: read-out: Activity
# [32] = tested on: NCI/ADR-RES; assay: Induction of apoptosis in human MCF7/ADR cells assessed as viable cells at 100 uM after 48 hrs by annexin V-FITC/PI dual staining based flow cytometry (reference value: 89.8%); format: functional; conditions: read-out: Activity
# [33] = Selectivity ratio of IC50 for HUVEC to IC50 for human A2780T cells; format: toxicity; conditions: HUVEC versus A2780T cells
smiles,measurement,setting,value
N#Cc1ccc(COc2cccc(/C=N/NC(=O)c3cc4c(cn3)[nH]c3ccccc34)c2)cc1,Activity,[1],9.14%
same,Activity,[2],19.4%
same,Activity,[3],28.8%
same,selectivity ratio,[4],29.3
same,Activity,[5],6.04%
same,Activity,[6],Non-Toxic
same,Activity,[7],Dose-dependent effect
same,viability at 10 µM,[8],66.6%
same,Activity,[9],9.31%
same,Activity,[10],0.93%
same,Ratio IC50,[11],1.32
same,IC50,[12],1640 to 1730 nM
same,IC50,[13],3130 nM
same,Activity,[14],17.6%
same,Activity,[15],15.3%
same,Activity,[16],7.11%
same,viability at 3 µM,[17],84.3%
same,Activity,[18],4.29%
same,inhibition at 1 µM,[19],59.6%
same,IC50,[20],1370 nM
same,Activity,[21],34.57%
same,Activity,[22],53.88%
same,Activity,[23],56.38%
same,Activity,[24],56.12%
same,viability at 100 µM,[25],47.2%
same,Activity,[26],7.2%
same,Activity,[27],19.1%
same,Ratio IC50,[28],1.06
same,Activity,[29],41.83%
same,Activity,[30],7.57%
same,viability at 30 µM,[31],64.8%
same,viability at 100 µM,[32],53.5%
same,selectivity ratio,[33],22.2
